Here are results for six compounds from ChEMBL document CHEMBL1955744, “Bis-pyrrolyl-tetrazolyl derivatives as hybrid polar compounds: A case of lipophilic functional bioisosterism with bis-acetamides” (2012).

The source made the active and inactive calls. The calls are words filed in the database; no cut-off is given here. Some results are limits rather than exact numbers.

Experiment [1] concerns MEL. In words: Growth inhibition of MEL cells after 48 hrs. Particulars: Mus musculus. Format: functional, cell-based. In outline:
(§1)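 MEL cells seeded at 1.0 x 10^5 cells/mL in DMEM with 10% v/v FBS and 1% PS, 37 °C, 5% CO2. Agents dissolved in DMSO (final DMSO below 0.5% v/v) and tested at 0.01–100 µM for 48 h. Cells counted by Neubauer hemocytometer. Growth given as percentage of untreated control.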

Experiment [2] is described as follows: Induction of cell differentiation in MEL cells at 100 uM after 96 hrs by benzidine staining. It counts as functional, Mus musculus. A digest of the protocol: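 MEL cells were seeded at 1.0 x 10^5 cells/mL in DMEM with 10% FBS and 1% PS at 37 °C, 5% CO2, then exposed to 100 µM agent in DMSO (final DMSO below 0.5% v/v) for 96 h. HMBA 5 mM served as positive control. Hb-producing cells were scored by benzidine-H2O2 staining and reported as percentage benzidine-positive.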

The test system of experiment [3] is MEL. In words: Growth inhibition of MEL cells at 0.1 mM. Format: functional, cell-based. Particulars: Mus musculus, TDE = time-dependent effect. A digest of the protocol: (§2)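 Exponentially growing MEL cells (1.0 x 10^5 cells/mL, DMEM/10% FBS/1% PS, 37 °C, 5% CO2) were exposed to 10^-4 M agent in DMSO. Untreated cultures served as control and HMBA 5 mM as reference. Samples were removed at various intervals up to 96 h and counted by hemocytometer. Growth was expressed as absolute number or as percentage of control.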

Experiment [4] in a line: Upregulation of beta-major globin gene expression in MEL cells at 0.1 mM after 24 to 96 hrs by RT-PCR analysis. It counts as functional, cell-based. The note with it: Mus musculus. In outline: (§3)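 MEL cells were treated with 10^-4 M agent or 5 mM HMBA for 0, 24, 48, 72 and 96 h, with untreated cells as control. Cells were washed in PBS. Total cytoplasmic RNA (1 µg/reaction) was extracted by acid guanidinium thiocyanate-phenol-chloroform and run in one-step RT-PCR: 50 °C 30 min, 94 °C 2 min, then 30 cycles of 94/58/72 °C, then 72 °C 10 min. β-major globin primers were used with β-actin as internal control.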

Experiment [5] is described as follows: Growth inhibition of MEL cells at 0.01 to 100 uM after 48 hrs relative to control. Format: functional, Mus musculus. A digest of the protocol: as §1
For experiment [6], the system named is MEL. In words: Induction of cell differentiation in MEL cells assessed as hemoglobin accumulation at 0.1 mM by after 24 to 96 hrs by spectrophotometry. It counts as functional, cell-based. The note with it: Mus musculus. In outline:
(§4)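 MEL cells (1.0 x 10^5 cells/mL, DMEM/10% FBS/1% PS, 37 °C, 5% CO2) were treated with 10^-4 M agent or 5 mM HMBA, alongside untreated controls. Total cellular Hb was measured spectrophotometrically in samples taken over a 24–96 h time course.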

The nature of experiment [7]: Growth inhibition of MEL cells at 0.1 mM after 96 hrs. Format: functional. Particulars: Mus musculus, read-out: GI. In outline: as §2
For experiment [8], the system named is MEL. The experiment in a line: Induction of cell differentiation in MEL cells assessed as hemoglobin accumulation at 5 mM by after 24 to 96 hrs by spectrophotometry. It counts as functional, cell-based. Particulars: Mus musculus. A digest of the protocol: as §4
A short description of experiment [9]: Upregulation of beta-major globin gene expression in MEL cells at 5 mM after 24 to 96 hrs by RT-PCR analysis. Format: functional, cell-based. Particulars: Mus musculus. A digest of the protocol:
as §3

In the case of `c1ccn(-c2nnn(CCCCCCn3nnc(-n4cccc4)n3)n2)c1`, the results for the “growth inhibition (GI)” value in [1], in [3] and in experiment [5] were “Dose-dependent effect”, “tde” and 30%, respectively. Further, the Activity in experiment [2] was determined as 30%. The outcome in experiment [4] and in experiment [6] was Active. For the same compound, the inhibition of growth at 100 µM in experiment [7] was > 75%.

On to `CNC(=O)c1cccn1-c1nnn(CCCCCCn2nnc(-n3cccc3C(=O)NC)n2)n1`, for which the entries for the “growth inhibition (GI)” value in experiment [1] and in experiment [5] were “Dose-dependent effect” and 30%, respectively. Also, in experiment [2], the Activity stood at 5%.

With `c1ccn(-c2nnn(CCCCCCCn3nnc(-n4cccc4)n3)n2)c1`, the “growth inhibition (GI)” value is “Dose-dependent effect” in experiment [1] and 30% in [5]. For the same compound, the Activity in [2] is recorded as 5%.

`c1ccn(-c2nnn(CCCCCn3nnc(-n4cccc4)n3)n2)c1`: the “growth inhibition (GI)” value in experiment [1] was “Dose-dependent effect”; in experiment [5] it was 30%. In experiment [2], this compound came in with an Activity of 5%.

As for `CC(=O)NCCCCCCNC(C)=O`, the result in experiment [8] and in [9] was Active.

In the case of `c1ccn(-c2nnn(Cc3ccc(Cn4nnc(-n5cccc5)n4)cc3)n2)c1`, the “growth inhibition (GI)” value is “Dose-dependent effect” in experiment [1] and 30% in experiment [5]. This compound also had an Activity in experiment [2] of 5%.
